Assay outcomes: PubChem, several laboratories
hERG protect = hERG rescue from dofetilide block, primary screen, cell-based, CHO-hERG, FluxOR thallium flux, dofetilide IC70; Voltage-gated inwardly rectifying potassium channel KCNH2 (Homo sapiens), Q12809; dofetilide IC70 present; activation (rescue from dofetilide block), less the hit threshold, % at 10 µM; 310,000 tested, 0.51% active; AID 1511, 2009;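 active = activation above the mean of controls blocked by dofetilide plus 5 SD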;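 also: thallium influx through hERG after potassium depolarization seen as dye fluorescence rise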
KCNK9 inh = KCNK9 potassium channel inhibitors, primary screen, HEK293 cells, thallium flux; Potassium channel subfamily K member 9 (Homo sapiens), Q9NPC2; FluxOR thallium flux fluorescence; active compounds read low; B-score at 10 µM; 310,000 tested, 1.2% active;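 active = ratio B-score over 3 SD below the library mean, with starting fluorescence within 5 SD of its mean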;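 also: negative B-score means less thallium flux so channel inhibition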
Target sequence (Q9NPC2 whole entry, looked up): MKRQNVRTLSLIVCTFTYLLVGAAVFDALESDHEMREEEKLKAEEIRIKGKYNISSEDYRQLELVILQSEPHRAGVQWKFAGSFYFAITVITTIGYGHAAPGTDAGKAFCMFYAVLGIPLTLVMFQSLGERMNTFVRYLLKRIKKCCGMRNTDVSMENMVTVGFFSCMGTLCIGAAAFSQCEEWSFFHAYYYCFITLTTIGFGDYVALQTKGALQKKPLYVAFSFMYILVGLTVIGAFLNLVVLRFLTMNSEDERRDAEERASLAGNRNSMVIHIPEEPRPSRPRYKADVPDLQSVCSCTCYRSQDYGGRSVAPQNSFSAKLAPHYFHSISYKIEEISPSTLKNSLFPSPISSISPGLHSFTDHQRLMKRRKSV
KCNK3 block = human KCNK3 channel inhibitors, primary screen, CHO cells, FluxOR thallium flux, B-score; AID 602410, 2012; FluxOR fluorescence; active compounds read low; Potassium channel subfamily K member 3 (Homo sapiens), O14649; 340,000 tested, 0.84% active; B-score at 10 µM;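 active = B-score under library mean minus 4 SD, starting fluorescence ratio at most library mean plus 5 SD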;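 also: more negative B-score means stronger inhibition of thallium flux through KCNK3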
Target sequence (O14649 whole entry, looked up): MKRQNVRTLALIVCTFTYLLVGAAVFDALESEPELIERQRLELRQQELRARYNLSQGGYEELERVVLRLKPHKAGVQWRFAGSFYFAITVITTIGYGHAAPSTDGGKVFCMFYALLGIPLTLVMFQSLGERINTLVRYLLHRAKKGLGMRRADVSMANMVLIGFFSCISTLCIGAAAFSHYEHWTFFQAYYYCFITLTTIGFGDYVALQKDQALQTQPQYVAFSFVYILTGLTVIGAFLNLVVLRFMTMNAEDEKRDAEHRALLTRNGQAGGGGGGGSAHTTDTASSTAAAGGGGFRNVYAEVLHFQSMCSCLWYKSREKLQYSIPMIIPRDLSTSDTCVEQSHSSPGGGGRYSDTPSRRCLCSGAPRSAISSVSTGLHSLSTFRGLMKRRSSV
KCNQ1 block = inhibitors of human KCNQ1 channel, primary screen, cell-based, thallium flux, high-throughput; Potassium voltage-gated channel subfamily KQT member 1 (Homo sapiens), P51787; CHO-K1 KCNQ1, FluxOR thallium flux fluorescence; active compounds read high; B-score at 10 µM; 310,000 tested, 1.3% active;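 active = compounds whose thallium flux B-score, printed positive for inhibition, exceeds three library SD while starting fluorescence stays within three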;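 also: channel opened by potassium depolarization with thallium stimulus after 20 min compound exposure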
Cl transport mod = KCC2 cotransporter modulators, thallium flux, primary screen, cell-based, HEK293 KCC2, FluoZin-2 fluorescence, MLSMR. Solute carrier family 12 member 5 (Homo sapiens), Q9H2X9. KCC2 cells, thallium flux FluoZin-2 fluorescence. B-score of Tl+ flux slope (higher = more flux/activation; lower = inhibition) at 10 µM. 190,000 tested, 2.2% active. AID 1456, 2008;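 active = thallium flux slope and its plate-corrected score both differing from the plate sample mean at a set confidence after two filtering rounds, in either direction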;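 also: slope of fluorescence scaled to starting intensity during 10 to 20 s after thallium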
KCNQ1 act = potentiators or activators of KCNQ1 channel, primary screen, cell-based, thallium flux, high-throughput; Potassium voltage-gated channel subfamily KQT member 1 (Homo sapiens), P51787; B-score at 10 µM; CHO-K1 KCNQ1, thallium flux FluxOR fluorescence; active compounds read high; 310,000 tested, 0.35% active;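 active = fluorescence ratio B-score, a plate-corrected score, at least three library SD, with initial intensity B-score within 5 SD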
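assay system = CHO-K1 cells stably expressing KCNQ1 | medium = assay buffer, equal DMSO in all wells | timing = 37 °C overnight plating, 90-min dark dye load, 20-min compound pretreatment | measured by = kinetic FluxOR thallium fluorescence, 10-s 1-Hz baseline, 110-s post-stimulus read | measure = fluorescence change relative to baseline, converted to B score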
KCNK9 inh conf = KCNK9 potassium channel inhibitors, confirmation, HEK293 cells, thallium flux, duplicate; shares compounds with KCNK9 inh; FluxOR thallium flux fluorescence; inhibition, % at 10 µM; 4,900 tested, 43% active; AID 492992, 2010;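 active = thallium signal inhibited by more than 5 SD of the compound-free buffer control wells, on both duplicate plates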;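 also: 0% = assay buffer control wells without compound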
Kir21 sel = mouse Kir2.1 channel inhibition, confirmation, selectivity assay for KCNK9 modulator project, cell-based, HEK293, thallium flux; shares compounds with KCNK9 inh; Kir2.1 cells, FluxOR thallium flux fluorescence; inhibition, % at 10 µM; 4,900 tested, 4% active; AID 492993, 2010;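 active = thallium signal drop more than 5 SD beyond the mean of the no-compound control wells, seen in both duplicate plates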;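 also: signal is fluorescence rise after thallium addition divided by baseline fluorescence; plate controls were assay buffer only for no effect and full block by chlorpromazine control for full effect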
KCNK9 uninduced = thallium flux in non-induced HEK293 cells, confirmation, counter-screen for KCNK9 inhibitor project, cell-based, second counter screen, non-induced KCNK9-HEK293; shares compounds with KCNK9 inh; FluxOR thallium flux; inhibition, % at 10 µM; 4,900 tested, 40% active; AID 492997, 2010;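 active = thallium signal drop beyond 5 SD of the untreated control mean, on both duplicate plates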;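 also: plate controls were buffer only IC0 wells for no effect and SID17386958 at its maximal inhibitory level for full effect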
KCNK3 inh conf = retest of human KCNK3 channel inhibitors, confirmation, CHO cells, FluxOR thallium flux, triplicate. shares compounds with KCNK3 block. FluxOR fluorescence; 0% buffer, 100% carvedilol maximal block. ratio percent of control, % at 10 µM. 2,400 tested, 99% active;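 active = ratio percent of control, averaged over triplicates, above buffer control mean plus 5 SD, cut at about 64% in these data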;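 also: ratio is the fluorescence rise from min to max over baseline after thallium stimulus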
KCNK3 uninduced = thallium flux inhibition in non-induced cells, primary screen, counter-screen for KCNK3 inhibitor project, cell-based, non-induced KCNK3 line, FluxOR thallium, triplicate; shares compounds with KCNK3 block; non-induced KCNK3 parental cells; active compounds read low; thallium flux ratio (lower = more inhibition) at 10 µM; 2,400 tested, 40% active;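 active = thallium flux ratio, averaged over three wells, more than 5 SD below the buffer control mean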;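 also: host cells are CHO cells without KCNK3 induction; ratio is peak minus trough fluorescence over baseline then normalized to buffer controls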
The depositor's hits bear a star; i = inactive; nt = no result given. The list is not random: actives were taken first. Their share in the collection is about 4.1%.

SMILES | hERG protect | KCNK9 inh | KCNK3 block | KCNQ1 block | Cl transport mod | KCNQ1 act | KCNK9 inh conf | Kir21 sel | KCNK9 uninduced | KCNK3 inh conf | KCNK3 uninduced
O=C(NNC(=O)c1cccc2ccccc12)c1cccc(Cl)c1 | nt | nt | i | nt | nt | nt | nt | nt | nt | nt | nt
COc1ccc(C)cc1NC(=O)C(Sc1nnc(-c2cccs2)o1)c1ccccc1 (centres undefined) | -4.3 | i | i | i | 3.02 | i | nt | nt | nt | nt | nt
CC[C@@]1(C(=O)OC)N[C@H](CN(C)C(=O)Nc2ccc(C(F)(F)F)cc2)[C@@H]2C(=O)N(C)C(=O)[C@@H]21 | nt | nt | i | nt | nt | nt | nt | nt | nt | nt | nt
O=C1NC(c2ccccc2)=NC1(NS(=O)(=O)c1ccccc1)C(F)(F)F (centres undefined) | -2.6 | i | i | i | nt | i | nt | nt | nt | nt | nt
COc1cc(NC(=O)c2ccc(F)cc2)c(OC)cc1NC(=O)CN1CCOCC1 | -7.1 | i | i | i | 0.932 | i | nt | nt | nt | nt | nt
CCN(CC)C(=O)c1oc2ccc(S(=O)(=O)N3CC(C)CC(C)C3)cc2c1C (centres undefined) | -14.4 | i | i | i | nt | i | i | i | i | nt | nt
COC(=O)COc1ccc(/C=N/NC(=O)CN(c2ccccc2OC)S(=O)(=O)c2ccccc2)cc1 | -21.7 | -13.5* | -16.3* | i | nt | i | i | i | i | 116.3* | 0.139*
COC(=O)c1cc(C)sc1NC(=S)N1CCN(CCc2ccccc2)CC1 | -16.7 | i | -10.2* | i | 0.258 | i | i | i | i | 104.0* | i
O=C(O)c1ccccc1C(=O)Nc1ccc(Oc2cccc3ccccc23)cc1 | 2.5 | i | i | i | -1.71 | i | nt | nt | nt | nt | nt
C=CCOc1ccc(CN(C)CC(=O)Nc2ccccc2[N+](=O)[O-])cc1 | -16.1 | i | -9.5* | i | -0.0295 | i | i | i | i | 98.7* | 0.159*
CC(Oc1ccc(Cl)cc1)c1ccnn1S(=O)(=O)c1ccc(Cl)cc1 (centres undefined) | -11.8 | -14.9* | -13.5* | i | nt | i | 58.0%* | 44.5%* | 58.0%* | 113.7* | 0.156*
O=C(NCc1ccccc1)c1onc(CSc2ccc(Cl)cc2)c1C(=O)NCC1CC1 | -9.7 | i | i | i | nt | i | i | i | i | nt | nt
CCN(c1ccc(OC)cc1)S(=O)(=O)c1cc(-c2cc(C)no2)ccc1C(C)C | -8.3 | -16.1* | -9.23* | i | nt | i | 59.5%* | i | 38.5%* | 121.0* | 0.136*
CC(=O)N1CCN(S(=O)(=O)c2cccc(C(=O)OCc3ccc(C(C)(C)C)cc3)c2)CC1 | nt | nt | i | nt | nt | nt | nt | nt | nt | nt | nt
CC(=O)N(CCC(c1ccccc1)c1ccco1)Cc1cccs1 (centres undefined) | -14.8 | -11.8* | -10.5* | i | -1.21 | i | 56.0%* | i | 30.5%* | 93.7* | i
O=S(=O)(c1ccc(Cl)s1)N1CCN(Cc2ccccc2)CC1 | -7.2 | i | i | i | -1.18 | i | i | i | i | nt | nt
CC(C)Cn1c(N)c(C(=O)COC(=O)C2Cc3ccccc3CN2S(C)(=O)=O)c(=O)n(C)c1=O (centres undefined) | nt | nt | i | nt | nt | nt | nt | nt | nt | nt | nt
COc1ccc(C(=O)c2coc3c2C(=O)C(=O)c2ccccc2-3)cc1 | -14.2 | -21.1* | -8.89* | i | -0.184 | i | 78.0%* | i | 45.5%* | 108.0* | 0.149*
CCC(=O)N(CCC(c1ccco1)c1ccccc1OC)Cc1cccs1 (centres undefined) | -19.8 | -11.8* | -8.89* | i | -1.87 | i | 56.0%* | i | 34.0%* | 130.3* | 0.128*
CCOc1ccc2oc(C(=O)N3CCCN(C)CC3)c(C)c2c1 | nt | nt | i | nt | nt | nt | nt | nt | nt | nt | nt
COC(=O)Cn1cnc2c1c(=O)n(C)c(=O)n2C | -3.6 | i | i | i | -0.00861 | i | nt | nt | nt | nt | nt
Cc1ccc2[nH]c(CSc3ccccc3)cc(=O)c2c1 | -8.2 | i | i | i | nt | i | nt | nt | nt | nt | nt
O=C(c1ccco1)N1c2ccccc2Sc2ccccc21 | -9.2 | -9.4* | -9.23* | i | -1.61 | i | 31.0%* | i | 30.5%* | 116.3* | i
O=C(/C(N=Nc1cccc(C(F)(F)F)c1)=C(/O)c1cccs1)C(F)(F)F | -14.8 | -8.84* | i | 10* | -0.786 | i | i | i | i | 67.0* | i
COc1cccc(CN2CCN(Cc3cccc(Br)c3)CC2)c1OC | -8.2 | i | i | i | nt | i | i | i | i | nt | nt
O=C(CNc1ccccc1F)Nc1cccc2ccccc12 | -2.8 | -11.5* | -14.4* | i | nt | i | 49.0%* | i | i | 112.3* | 0.158*
CC(=O)N1CCCc2cc(S(=O)(=O)N3CCCC(C(=O)N4CCN(c5cc(C)ccc5C)CC4)C3)ccc21 (centres undefined) | -16.4 | i | i | i | nt | i | i | i | i | nt | nt
Cc1ccc(C(c2ccc(C)o2)c2cccc([N+](=O)[O-])c2O)o1 | -17.8 | -11* | -9.79* | i | 0.664 | i | 26.0%* | i | i | 113.7* | 0.146*
COc1ccccc1NC(=O)c1ccc(NC(=O)CN(C)Cc2ccccc2F)cc1 | -20.7 | -9.06* | -11.4* | i | -1.92 | i | 36.0%* | i | i | 97.0* | i
